According to the RNAGym collection of RNA variant scans (doi:10.1126/science.aae0568):
Fewer inactive variants are shown than the library holds.

B1: tRNA (parent)
chain: GUUCCGUUGGCGUAAUGGUAACGCGUCUCCCUCCUAAGGAGAAGACUGCGGGUUCGAGUCCCGUACGGAACG

Variants of: B1
Assay: yeast fitness relative to wild type (ratio to wild type); higher = fitter; tRNA-Arg(CCU), competitive growth, 37 C, YPD
Procedure, shortened: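 Start and end populations of a pooled competition were compared by 100-nucleotide paired-end sequencing of gene amplicons. The Saccharomyces cerevisiae strains carried tRNA-Arg(CCU) gene variants at the native genomic locus, synthesised with a 3% per-site mutation rate at 69 sites, and competed in YPD at 37°C for 24 hours in six parallel replicates. Darwinian fitness relative to wild type was based on the change in genotype frequencies. Genotypes required ≥ 100 starting reads, and estimates < 0.5 were set to 0.5.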

U2A C4A G6A C29G A57G and U2A C31G A65U G67C cannot be ordered by yeast fitness: at most 0.5 for the first, at most 0.5 for the second.

U2A C31U U35C A45U and U2A U3G U32A C60A cannot be ordered by yeast fitness: at most 0.5 for the first, at most 0.5 for the second.

U2A C11G C27G U54A C66U and U2A G12A A20G U26C C31G C33U A42U cannot be ordered by yeast fitness: at most 0.5 for the first, at most 0.5 for the second.

U2A A42G C61U G63A and U2A G12A A21C G48C cannot be ordered by yeast fitness: at most 0.5 for the first, at most 0.5 for the second.

U2A C11A C24G U47G and U2A G6A C11G C49U G58C G68U cannot be ordered by yeast fitness: at most 0.5 for the first, at most 0.5 for the second.

U2A C11G U47A and U2A G9A A37G A65C cannot be ordered by yeast fitness: at most 0.5 for the first, at most 0.5 for the second.

Compared with U2A C29A A45U G67C, U2A A45C is higher in yeast fitness: at most 0.5 for the first, 0.933 for the second.

Compared with U2A G9A C31U C46G C49U C66G, U2A C27A is higher in yeast fitness: at most 0.5 for the first, 0.894 for the second.

First: U2A C27U
Second: U2A A45C C55A
The yeast fitness of the first is higher: 0.982 for the first, at most 0.5 for the second.

U2A C5G C31U C66U and U2A C11G C61A cannot be ordered by yeast fitness: at most 0.5 for the first, at most 0.5 for the second.

U2A C27U U47G C55G G58C and U2A G9C G17A cannot be ordered by yeast fitness: at most 0.5 for the first, at most 0.5 for the second.

Going from U2A C22G to U2A C22U, the yeast fitness falls from 0.888 to 0.796.

Compared with U2A G6C C33U A40G, U2A G39U C49A G58C is higher in yeast fitness: 0.547 for the first, 0.939 for the second.

U2A G25C A36U and U2A C11G G25A A40U C49A C55U cannot be ordered by yeast fitness: at most 0.5 for the first, at most 0.5 for the second.

U2A U3A U59G and U2A G6A C11G U28G C34G G44C C61G cannot be ordered by yeast fitness: at most 0.5 for the first, at most 0.5 for the second.

U2A G38C C55U and U2A A57U C61U C66G cannot be ordered by yeast fitness: at most 0.5 for the first, at most 0.5 for the second.

Going from U2A G50C to U2A C33U A37C, the yeast fitness falls from 0.562 to 0.532.

First: U2A C24A C30U
Second: U2A C27A C60U A69G
The yeast fitness of the first is lower: at most 0.5 for the first, 0.514 for the second.

Going from U2A G18A G44C to U2A G6A A40U C46A, the yeast fitness rises from at most 0.5 to 0.596.

Compared with U2A U7C G25A A36U C62U G67A, U2A G17C C46G C66A A70C is higher in yeast fitness: at most 0.5 for the first, 0.605 for the second.

Going from U2A G9C to U2A G9A C33U G38C A40U A42C, the yeast fitness falls from 0.716 to at most 0.5.

U2A C5G U8A G44A G48A G50C and U2A C11G U28A A65G cannot be ordered by yeast fitness: at most 0.5 for the first, at most 0.5 for the second.

Going from U2A G25C G38C C61U A70G to U2A C5U G23A A37G A69G A70U, the yeast fitness rises from at most 0.5 to 0.845.

Going from U2A C5U C29G A37U to U2A C27U C29U C62U, the yeast fitness falls from 0.512 to at most 0.5.

Compared with U2A G6C U7C A43C C46U G63C C66U, U2A C5A U53G is higher in yeast fitness: at most 0.5 for the first, 0.514 for the second.

U2A G6A C11G C49U A65U and U2A C33G C46A C66A cannot be ordered by yeast fitness: at most 0.5 for the first, at most 0.5 for the second.

U2A C22A C49G and U2A G6A C27G A42U A43U cannot be ordered by yeast fitness: at most 0.5 for the first, at most 0.5 for the second.

First: U2A G10C
Second: U2A G9C G17A C60G
The yeast fitness of the first is higher: 0.673 for the first, 0.572 for the second.

First: U2A G63A
Second: U2A G63C
The yeast fitness of the first is higher: 0.927 for the first, 0.673 for the second.

Compared with U2A G9A U19C A69C, U2A G48A C60U A69U is lower in yeast fitness: 0.685 for the first, at most 0.5 for the second.

Going from U2A C11G A40U to U2A C11U A14U U19G, the yeast fitness falls from 0.544 to at most 0.5.

U2A G6A C33G C34G C61A and U2A U3C U26C U35A C62A cannot be ordered by yeast fitness: at most 0.5 for the first, at most 0.5 for the second.

Compared with U2A C30U A42G C60G C62G A65G, U2A C5A C60A is lower in yeast fitness: 0.595 for the first, at most 0.5 for the second.

Going from U2A G17C C49U to U2A C11G C34U A42U G68A, the yeast fitness falls from 0.571 to at most 0.5.

Going from U2A C4G U8A G12A G48A A69C to U2A G58C C66U, the yeast fitness rises from 0.544 to 0.702.

U2A G6A U16C C24U G38C A65C and U2A C4G C34U cannot be ordered by yeast fitness: at most 0.5 for the first, at most 0.5 for the second.

Compared with U2A C5G C24U C30G C49G C61G, U2A C46G C61U is higher in yeast fitness: at most 0.5 for the first, 0.804 for the second.

U2A G39A G48C and U2A G9A G48C G50A cannot be ordered by yeast fitness: at most 0.5 for the first, at most 0.5 for the second.

U2A C4G A14U C60A and U2A C5G C11G A14U A15U U16C C29U cannot be ordered by yeast fitness: at most 0.5 for the first, at most 0.5 for the second.

U2A C29A C30U C46U G58C and U2A C5G C11G A20G cannot be ordered by yeast fitness: at most 0.5 for the first, at most 0.5 for the second.

Going from U2A G39C to U2A U8A C29G C60U C62A, the yeast fitness falls from 0.75 to at most 0.5.

U2A U3A A45G C49U showed a yeast fitness of 0.609.
